ChEMBL document CHEMBL4673344, “Novel substituted N-benzyl(oxotriazinoindole) inhibitors of aldose reductase exploiting ALR2 unoccupied interactive pocket” (Bioorg Med Chem, 2021)

Columns and labels:
Rattus norvegicus [1] = species on record: Rattus norvegicus; assay: Selectivity index, ratio of IC50 for Wistar rat kidney ALR1 to IC50 for Wistar rat lens ALR2
Summary of the method: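 Selectivity factor S_F = IC50(ALR1)/IC50(ALR2). ALR1 came from rat kidneys and ALR2 from rat eye lenses with D,L-glyceraldehyde as substrate. Both were assayed spectrophotometrically by NADPH consumption at 340 nm.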

ALR1 = assay: Inhibition of Wistar rat kidney ALR1 assessed as reduction in NADPH consumption using sodium D-glucuronate as substrate at 100 uM incubated for 1 min and measured up to 4 mins by spectrophotometric analysis relative to control; assay type: tissue-based; settings: rat kidney ALR1 (aldehyde reductase) enzyme, probe sodium D-glucuronate
Summary of the method: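 Enzyme: ALR1 isolated from rat kidneys. Activity was followed spectrophotometrically as NADPH consumption at 340 nm and expressed as decrease in O.D./s/mg protein. Inhibition is given as % of enzyme inhibition at 100 μM inhibitor.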

[2] = Inhibition of Wistar rat lens ALR2 assessed as reduction in NADPH consumption using D,L-glyceraldehyde as substrate incubated for 1 min and measured up to 4 mins by spectrophotometric analysis; assay type: tissue-based
Summary of the method: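 ALR2 was isolated from rat eye lenses and assayed for reduction of D,L-glyceraldehyde. NADPH consumption was read spectrophotometrically at 340 nm, with activity expressed as decrease in O.D./s/mg protein. The IC50 was derived from inhibition of this activity.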

[3] = Inhibition of Wistar rat kidney ALR1 assessed as reduction in NADPH consumption using sodium D-glucuronate as substrate incubated for 1 min and measured up to 4 mins by spectrophotometric analysis; assay type: tissue-based
Summary of the method: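 Aldehyde reductase (ALR1) was isolated from rat kidneys. Activity was monitored spectrophotometrically by NADPH consumption at 340 nm, expressed as decrease in O.D./s/mg protein. The IC50 was determined from inhibition of this activity.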

Rattus norvegicus [4] = species on record: Rattus norvegicus; assay: Potency index, ratio of IC50 of OTI-6 to IC50 of compound for inhibition of Wistar rat lens ALR2 assessed as reduction in NADPH consumption using D,L-glyceraldehyde as substrate incubated for 1 min and measured up to 4 mins by spectrophotometric analysis; assay type: tissue-based

| SMILES | Ratio IC50 (Rattus norvegicus [1]) | inhibition at 4 min, 100 µM (ALR1) | IC50 [2] | pIC50 [2] | IC50 [3] | Ratio IC50 (Rattus norvegicus [4]) |
| --- | --- | --- | --- | --- | --- | --- |
| N#Cc1ccccc1Cn1nc2c3ccccc3n(CC(=O)O)c2nc1=O | > 1330 | 51% | 76 nM | 7.12 | > 100000 nM |  |
| O=C(O)Cn1c2ccccc2c2nn(Cc3ccccc3)c(=O)nc21 | > 230 | 38% | 434 nM | 6.36 | > 100000 nM |  |
| NC(=O)c1ccccc1Cn1nc2c3ccccc3n(CC(=O)O)c2nc1=O | > 424 | 50% | 236 nM | 6.63 | > 100000 nM | 2 |
| O=C(O)Cn1c2ccccc2c2nn(Cc3ccccc3CO)c(=O)nc21 | > 410 | 33% | 241 nM | 6.61 | > 100000 nM | 2 |
| O=C(O)Cn1c2ccccc2c2nn(Cc3ccccc3C(=O)O)c(=O)nc21 | 424 | 62% | 139 nM | 6.86 | 59000 nM |  |
